Rows were chosen to be rich in hits. Some 5.9% of all compounds tested hit in one or more screens of this group.
PTK2B oligo ant: blocks oligomerization of human Pyk2 in cells; Q14289; Q293 cells, Pyk2 FERM NanoBiT luminescence; active compounds read low; z-score (the deposit names both 25 µM and 10 µM); hit rate 0.83% among 99,000; AID 1347419;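 active = Z-score of -3 or lower, scaled per plate to the spread of control and sample wells; inactive = z-score above -3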;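 note: negative z-score means lost luminescence so less FERM oligomerization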
Rev-RRE block: HIV Rev-RRE protein-RNA interaction inhibition | P05866 | Rev peptide-RRE RNA binding, FRET | inhibition, % at 8 µM | hit rate 0.79% among 97,000;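 active = inhibition above the screen-wide mean plus 3 SD, cut at about 35% in these data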;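 note: 0% = median DMSO wells and 100% = median Neomycin B control wells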
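Test system – labelled RRE RNA duplex and labelled Rev peptide · Reagent – labelled Rev peptide · Doses – one concentration, 8 µM nominal · Incubation – 5 + 15 min at 25 °C · Signal – FRET fluorescence readout · Read-out basis – % inhibition of FRET ratio versus controls · Control set – DMSO wells as 0% and neomycin B wells as 100% inhibition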
Measles CPE: protection of cells from measles virus. Measles virus-infected cells, CPE protection, absorbance. protection (pct of control), % at 4 µM. hit rate 1.5% among 140,000. AID 841; in the data active = protection mostly above about 24%, no sharp cut-off; inactive = mostly below about 26%
DAT uptake mod: human DAT dopamine uptake with cocaine, either direction; B-score at 10 µM; LLC-PK1 hDAT cells, [14C]-dopamine uptake with cocaine IC80; actives deviate in either direction; Q01959; AID 449768; hit rate 1.3% among 110,000;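 active = Z score or B-score, a plate-position-corrected score, falls beyond the plate's 99.7% confidence bounds, in either direction; inactive = both scores lie inside the 99.7% bounds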;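 note: scored against the spread of the other compound wells on the same plate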
Target sequence (Q01959 whole entry, looked up): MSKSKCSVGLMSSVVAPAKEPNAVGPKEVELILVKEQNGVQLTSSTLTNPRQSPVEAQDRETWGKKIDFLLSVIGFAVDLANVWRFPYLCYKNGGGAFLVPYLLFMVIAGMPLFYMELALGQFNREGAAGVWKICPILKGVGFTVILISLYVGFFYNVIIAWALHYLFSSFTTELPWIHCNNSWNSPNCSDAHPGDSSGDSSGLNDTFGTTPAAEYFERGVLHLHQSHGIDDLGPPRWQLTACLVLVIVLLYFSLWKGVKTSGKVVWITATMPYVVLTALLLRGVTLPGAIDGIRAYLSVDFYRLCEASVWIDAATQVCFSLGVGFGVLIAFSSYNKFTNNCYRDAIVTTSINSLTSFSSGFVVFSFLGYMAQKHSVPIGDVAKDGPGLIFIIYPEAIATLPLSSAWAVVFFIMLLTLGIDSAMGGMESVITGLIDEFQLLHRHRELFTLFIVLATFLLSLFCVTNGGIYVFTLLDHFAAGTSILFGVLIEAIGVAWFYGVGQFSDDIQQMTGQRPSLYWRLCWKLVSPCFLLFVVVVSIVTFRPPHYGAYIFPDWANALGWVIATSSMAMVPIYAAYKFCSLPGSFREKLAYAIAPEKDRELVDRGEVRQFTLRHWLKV
Cav3 T inh: inhibitors of human Cav3.2 T-type calcium channel. O95180. Cav3.2-expressing cells, Fluo-4 calcium fluorescence FDSS; active compounds read low. B-score at 10 µM. hit rate 4% among 100,000. AID 449739;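 active = single-dose well whose peak fluorescence ratio is a statistical outlier from its plate by either plate-standardised score or position-corrected B-score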
Phagocyt inh: macrophage phagocytosis inhibition. hit rate 0.07% among 110,000. inhibition, % at 5 µM. J774A.1 macrophage IgG-bead phagocytosis, imaging. AID 1029;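 active = inhibition above the mean of the plate negative controls plus 5 SD, cut at about 13% in these data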;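 note: phagocytic index as fraction of beads internalized from green versus red external bead signal; plate controls were DMSO negative control for no effect and cytochalasin-D positive control for full effect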
An asterisk follows results filed as active; . = no result shown.

SMILES	PTK2B oligo ant	Rev-RRE block	Measles CPE	DAT uptake mod	Cav3 T inh	Phagocyt inh
Cc1cc(Cl)cc2c1NC(=O)[C@]21[C@@H]2C(=O)N(Cc3ccccc3)C(=O)[C@@H]2[C@@H]2CCCN21	-0.26	7.4	7.2	3.65*	-1.64	-1.4
O=C(O)c1cc(C(F)(F)F)nc2c(C(F)(F)F)cccc12	.	.	.	-0.00986	-0.139	.
O=C1c2ccccc2NC(c2ccc(Cl)cc2Cl)N1Cc1ccccc1 (stereo not given)	-1.18	11.9	14.5	0.347	-5.26*	0.4
C=CCc1cc(OC)ccc1OCCOCCC(C(=O)OCC)C(=O)OCC	.	.	21.2*	.	.	.
COc1ccc(C(c2nnnn2Cc2cccs2)N2CCN(c3ccccc3F)CC2)cc1 (stereo not given)	-3.87*	11.4	17.9	1.67	-3.42*	-0.7
O=C(Nc1ccccc1)N1CCN2C(=O)c3ccccc3C12c1ccccc1 (stereo not given)	-2.15	8.7	7.0	-0.215	-6.87*	-0.2
O=C(c1ccccc1)N1CCN(c2ccc(Cl)cc2)CC1	0.98	0.5	4.6	0.809	0.011	-0.6
CCN(CC)S(=O)(=O)c1ccc(OC)c(NC(=S)Nc2cccc(C)c2)c1	.	.	3.7	.	.	-5.2
Cc1ccc(OCC(=O)NC2CCS(=O)(=O)C2)cc1 (stereo not given)	1.2	13.0	29.1	-0.305	-4.69*	-0.9
CC1CCCN(CC(=O)Nc2cccc([N+](=O)[O-])c2)C1 (stereo not given)	.	.	31.6*	.	.	.
O=C(NCc1ccc(Cl)cc1)c1cnccn1	0.46	8.6	17.1	-2.8*	-0.417	.
CCCCNC(=O)c1onc(CSc2ccccc2)c1C(=O)O	.	4.5	5.6	0.157	0.0753	.
Cc1ccc(CNc2oc(-c3ccco3)nc2S(=O)(=O)c2ccccc2)cc1	0.78	11.3	4.8	0.492	-4.73*	.
CC1(C)OC(=O)C(=NNc2ccc(Br)cc2)C(=O)O1	.	.	5.5	.	.	-2.3
N#Cc1nc(COc2ccc(Cl)cc2)oc1N1CCCCCC1	-1.79	20.4	-0.3	1.91	-5.02*	2.5
COC(=O)c1c(-c2ccc(C)cc2)csc1NC(=O)C1CC=CCC1C(=O)O (stereo not given)	.	.	47.2*	.	.	-8.5
O=C1C=C(c2cc3ccccc3s2)CCC1	.	.	.	-0.0199	-0.84	.
Cc1ccc(-n2c(C)nc3c(cnn3-c3ccc(F)cc3)c2=O)cc1	-1.24	6.5	7.1	.	.	.
CCOC(=O)C1=C(CSc2nc(-c3ccccc3)ccc2C#N)OC(N)=C(C#N)C1c1cccnc1 (stereo not given)	-1.35	36.6*	10.5	-0.994	.	-0.6
Cc1ccc(-c2nnc(SCc3nc4ccccc4[nH]3)n2Cc2ccco2)cc1	-0.92	10.5	5.7	.	.	1.5
CCOC(=O)N1CCC(NC(=O)CSCc2nc(-c3cccc(OC)c3)oc2C)CC1	1.65	-0.9	13.0	-0.00127	1.88	-1.2
CCOC(=O)c1c(/N=C/c2cc([N+](=O)[O-])ccc2O)sc(C)c1C	.	.	22.5	.	.	-8.6
COc1ccc(CCNC(=O)c2cc(-c3ccc(C)cc3O)n[nH]2)cc1OC	-0.4	4.7	2.0	0.863	-0.68	1.5
CCOC(=O)C(=Cc1ccc(F)cc1)C(=O)OCC	.	-2.5	8.1	-0.805	0.803	3.7
CCOC(=O)c1sc(NC(=O)Cn2nnc3sc4c(c3c2=O)CCCC4)nc1C	-1.13	7.2	0.7	0.876	-4.6*	.
SMILES	PTK2B oligo ant	Rev-RRE block	Measles CPE	DAT uptake mod	Cav3 T inh	Phagocyt inh
O=C1CCCN1c1ccc(S(=O)(=O)Oc2cccc(Cl)c2)cc1[N+](=O)[O-]	-0.04	7.6	11.1	-1.1	-1.38	.
Cc1n[nH]c(=O)nc1NCc1ccc(Cl)cc1	-0.28	1.0	36.3*	0.106	0.249	0.2
C=CCOc1c(Br)cc(CNc2ccc(NC(=O)CCC)cc2)cc1OCC	1.43	2.0	4.7	1.83	-5.41*	.
CCOC(=O)c1cnc(SCCc2ccccc2)nc1N	-0.23	15.7	3.3	-0.651	0.014	1.1
c1ccc(C2CC(c3ccccc3)n3c(nc4ccccc43)N2)cc1 (stereo not given)	.	.	2.7	.	.	-2.8
O=c1[nH]c(Nc2ccccc2)cc2ccccc12	0.41	61.3*	7.4	-0.367	.	.
CCCn1c(-c2cccnc2Cl)nc2cc(Cl)c(Cl)cc21	-3.68*	8.6	3.5	-0.992	-0.9	-0.4
O=C(c1ccco1)N1c2ccccc2Sc2ccccc21	-1.4	12.2	2.2	-1.15	-4.66*	.
Cc1ccnc(NC(=O)CCC(=O)N(CC(=O)NC2CCCCC2)c2ccc3c(c2)OCO3)c1	1.18	.	.	-0.71	-4.46*	-0.1
C=CCn1c(SCC(=O)c2c(N)n(C)c(=O)n(C)c2=O)nc2sc(C)c(C)c2c1=O	1.61	1.4	-0.4	0.493	0.886	1.5
CC(C)c1ccc(/C=C2\CC/C(=C\C=N\N(C)C)C2=O)cc1	0.1	45.7*	2.9	.	.	-0.1
O=C(c1ccccc1C(=O)N1CCN(c2ccccc2)CC1)N1CCN(c2ccccc2)CC1	0.95	22.3	16.9	1.49	-0.717	-0.6
CC1CCCN(C(=O)CSCC(=O)Nc2nc(-c3cccs3)cs2)C1 (stereo not given)	.	7.3	4.7	0.961	-5.23*	-0.2
Fc1ccc(Cn2nnnc2C(c2ccc(Cl)cc2)N2CCSCC2)cc1 (stereo not given)	-0.74	5.9	10.9	0.279	-7.11*	-1.0
CCNC(=S)N/N=C/c1sc(N2CCCCC2)nc1-c1cccs1	.	.	8.7	.	.	0.6
O=C1NC(=Nc2ccccc2)SC1Cc1cccc(Cl)c1Cl (stereo not given)	.	.	8.2	.	.	-2.2
COc1cccc(NC(=O)c2cc(CN3C(=O)c4ccccc4C3=O)ccc2OC)c1	.	.	27.0	.	.	-4.9
COc1ccc(/C=N/NC(=O)Cc2csc(Nc3cccc(C(F)(F)F)c3)n2)c(OC)c1	-0.88	7.9	1.1	2.68*	-1.25	.
O=C(CCC(=O)N(CC(=O)NC1CCCC1)Cc1ccc2c(c1)OCO2)Nc1ccccn1	-0.45	-1.7	6.9	0.0921	0.55	0.9
COc1ccc(C(=O)NC(C(=O)NCC(=O)Nc2c(C)cccc2C)C(C)C)cc1 (stereo not given)	.	.	5.5	.	.	-2.1
COc1ccc(CCNC(=O)CSc2ccc(-c3ccccc3)nn2)cc1OC	2.25	3.5	4.3	2*	-0.192	.
CNC(=O)C1CC(=O)N(c2ccc(C)cc2)C1 (stereo not given)	0.85	2.3	5.1	0.633	-3.77*	0.1
Cc1cccc(C)c1OCC(=O)Nc1oc(-c2ccccc2)c(-c2ccccc2)c1C#N	-3.47*	8.0	.	-0.389	-3.19	.
COCCn1c(SCC(=O)N(C(C)C)C(C)C)nnc1-c1cc2ccccc2cc1O	-0.03	-2.7	3.2	1.09	-1	-2.7
